This passage reports Level results from ChEMBL document CHEMBL1141109, “Synthesis of an estrogen receptor beta-selective radioligand: 5-[18F]fluoro-(2R,3S)-2,3-bis(4-hydroxyphenyl)pentanenitrile and comparison of in vivo distribution with 16alpha-[18F]fluoro-17beta-estradiol” (J Med Chem, 2005).

Test [1] is filed under the species Mus musculus. Kind of test: Serum estradiol level in estrus estrogen receptor beta mouse; (n=3). Format: functional, organism-based. The method in brief:
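Serum was collected and sent to an outside laboratory for radioimmunoassay using reagents intended for human serum. […] Results are in pg/mL as mean ± SD, with three samples per mouse.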

The species entered for test [2] is Mus musculus. The test is described as follows: Serum estradiol level in nonestrus mouse BALB/c cell line; (n=3).

Turning to `C[C@]12CC[C@@H]3c4ccc(O)cc4CC[C@H]3[C@@H]1CC[C@@H]2O`, the Level is 43.8 pg/mL in the test filed under Mus musculus [1] and 28.7 pg/mL in the test listed under Mus musculus [2].
